In BindingDB's records for doi:10.1021/jm00074a030 (Wellcome Research Laboratories, 1993) one finds Ki data, which are given here for three compounds.

Structures are written as SMILES.

The term Ki denotes a measure of affinity in units of concentration, obtained from inhibition or displacement.

In this assay the target is Thymidylate synthase (Homo sapiens, UniProt P04818). Briefly: Inhibition of purified human thymidylate synthase (TS) isolated from an Escherichia coli harboring a plasmid with thy A gene cloned from SV40 transformed human fibroblast cells. The method, boiled down: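 Purified recombinant human TS, expressed in E. coli from a thyA gene cloned from SV40-transformed human fibroblasts. Inhibition was measured by a modified tritium-release assay. Ki was estimated by treating compounds as tight-binding noncompetitive inhibitors.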
Chain of Thymidylate synthase (P04818 whole entry): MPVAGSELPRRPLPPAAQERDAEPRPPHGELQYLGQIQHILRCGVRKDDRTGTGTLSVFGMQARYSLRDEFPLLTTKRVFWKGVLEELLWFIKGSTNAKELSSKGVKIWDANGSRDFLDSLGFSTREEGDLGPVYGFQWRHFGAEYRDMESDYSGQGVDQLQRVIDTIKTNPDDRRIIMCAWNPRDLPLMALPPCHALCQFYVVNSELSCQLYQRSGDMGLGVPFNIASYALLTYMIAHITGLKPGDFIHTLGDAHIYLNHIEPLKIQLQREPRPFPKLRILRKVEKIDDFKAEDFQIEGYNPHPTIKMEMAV
Compound `Nc1nc(O)c2c(ccc3ccc(NS(=O)(=O)c4ccc(C(=O)N[C@@H](CCC(=O)O)C(=O)O)cc4)cc32)n1` came in with a Ki of 100 nM.

In turn, `Nc1nc2ccc3cc(S(=O)(=O)Nc4ccc(C(=O)N[C@@H](CCC(=O)O)C(=O)O)cc4)c(Br)cc3c2c(=O)[nH]1` had an inhibition constant (Ki) of 16400 nM.

`Nc1nc(O)c2c(ccc3ccc(Br)cc32)n1` gave an inhibition constant (Ki) of 20 nM.
